H9c2 protect: protects H9c2 cardiomyocytes from peroxide injury; protection from H2O2 cell death, % at 20 µM; H2O2 injury protection, ATPLite, 2 h; actives 0.63% (n = 360,000);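 active = compounds giving at least 50% protection of heart cells from peroxide-induced death in the single-dose screen, raw or plate-pattern-corrected value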;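 also: 0% = DMSO wells with peroxide and 100% = DMSO wells without peroxide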
SENP1 inh: blocks the human SENP1 SUMO protease catalytic domain; Q9P0U3; recombinant SENP1 catalytic domain, CyPet-SUMO1-YPet FRET cleavage; inhibition, % at 10 µM; actives 0.21% (n = 360,000); AID 624204;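 active = inhibition at least 30% at 10 µM, raw YFP signal under a set limit, fluorescence ratio 0.5 to 1.5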;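 also: 0% = enzyme with DMSO and 100% = no enzyme wells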
Target sequence (Q9P0U3 419-644 limits assumed): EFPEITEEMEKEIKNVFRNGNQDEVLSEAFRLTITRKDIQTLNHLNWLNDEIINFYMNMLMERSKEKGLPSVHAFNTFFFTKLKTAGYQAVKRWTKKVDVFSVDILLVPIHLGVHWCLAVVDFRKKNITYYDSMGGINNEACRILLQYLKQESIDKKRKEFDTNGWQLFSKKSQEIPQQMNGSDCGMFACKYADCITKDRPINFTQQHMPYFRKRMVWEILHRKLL
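Assay system: hSENP1 catalytic domain, recombinant. Amount: SENP1 enzyme, 20 pM final. Schedule: 50 min reaction, RT, dark. Technique: FRET, CFP and YFP emission. Control set: no-enzyme wells low, DMSO-plus-enzyme wells high control.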
GRIN3A LBD mod: modulates the human NR3A ligand-binding domain. NR3A LBD differential scanning fluorimetry, Tm shift; 0% = protein alone, 100% = glycine-bound protein. Tm shift relative to glycine control, % at 25 µM. actives 2.5% (n = 340,000). AID 1259313;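 active = melting temperature shift of at least 10% of the positive control shift, at one fixed dose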
FAS-TE inh: inhibitors of human fatty acid synthase thioesterase domain; P49327; actives 0.67% (n = 360,000); inhibition, % at 15 µM; recombinant FAS-TE, OMFH fluorogenic substrate, fluorescence endpoint;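 active = compounds whose normalised, plate-corrected inhibition of enzyme fluorescence in the single-dose primary screen is 50% or more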;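 also: 0% = DMSO with enzyme and 100% = substrate without enzyme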
iPSC survival up: enhancers of human iPSC single-cell survival | hiPSC single-cell survival, ATPlite luminescence; 100% = ROCK inhibitor wells, 0% = DMSO | survival enhancement, % at 20 µM | actives 0.044% (n = 360,000) | AID 602274; in the data active = survival enhancement above about 18%;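 also: cells exposed to compounds for 16 hours before the ATP read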
Arr AP2 block: human beta-arrestin and AP2 interaction inhibition; inhibition, % at 10 µM; actives 0.31% (n = 340,000); FITC-arrestin peptide / GST-AP2 beads, flow cytometry; AP2 beta2 appendage carries R879A mutation;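 active = inhibition above a set limit, near 3 SD of compounds lacking own fluorescence, cut at about 54% in these data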;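 also: plate controls were DMSO wells for no effect and 5 µM unlabelled arrestin peptide for full effect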
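Measured by: flow cytometry, FL1 (488/535 nm); Material: AP2 appendage R879A on GSH beads; Evaluation: percent response; Timing: pre-incubation 12 min, peptide binding 1 h, room temperature; Also added: 50 nM FITC-arrestin peptide; Medium: PBS with 0.05% Tween 20 and 0.1% BSA.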
Starred values were filed as active, the others as inactive; nt = not tested or not shown. The list is not random: actives were taken first. Their share in the collection is about 4%.

SMILES	H9c2 protect	SENP1 inh	GRIN3A LBD mod	FAS-TE inh	iPSC survival up	Arr AP2 block
COc1ccccc1NS(=O)(=O)c1cc(N/C(=N/S(=O)(=O)c2ccccc2)c2ccc(F)cc2)ccc1Cl	13	2	nt	22	-3	nt
CCC(=O)N1CCC1(C)C(=O)Nc1cnc2ccccc2c1 (configuration not stated)	-3	1	nt	-2	-2	nt
CN1C[C@@H](CO)O[C@@H](n2cnc3c(N4CCOCC4)ncnc32)C1	1	2	nt	-6	4	nt
COc1cccc(-c2ccc3c(c2)O[C@H](CN(C)C(=O)c2ccccc2F)[C@H](C)CN([C@H](C)CO)S3(=O)=O)c1	22	2	nt	19	1	nt
Cn1c(C(=O)Nc2ccc3c(c2)OCCO3)cc2c(=O)n(C)c3ccccc3c21	95*	0	-3	10	2	4
Cc1c(Cl)cccc1NC(=O)COC(=O)c1c2c(nc3ccccc13)CCN(Cc1ccccc1)C2	46	-16	6	30	6	6
N#CCCn1cc(C(=O)Nc2ccccc2Br)c(-c2cc3ccccc3o2)n1	0	2	-9	12	0	-1
O=C(COc1ccc(F)cc1)N/N=C/c1cccc2cccnc12	54*	2	-2	1	0	-14
COc1ccccc1NS(=O)(=O)c1cccs1	6	0	-2	-1	3	nt
CCCOc1ccc(C(=O)OCC(=O)c2c(N)n(C)c(=O)n(C)c2=O)cc1OC	-3	-3	-2	-5	0	18
O=C(Nc1nc(-c2ccccn2)cs1)c1ccccc1-n1cnnn1	63*	-4	-1	-1	0	-5
[O-][n+]1cc(Cl)cc(Cl)c1	0	1	nt	-6	1	nt
COc1ccc(CC(=O)N2N=C(c3ccncc3)CC2(O)C(F)(F)F)cc1 (configuration not stated)	0	2	-1	-2	29*	nt
COc1ccc(S(=O)(=O)N2CCN(C)CC2)cc1C(=O)Nc1ccccc1	-3	0	-1	-7	0	43
COc1ccc(NC(=O)COc2cc(C)cc(C)c2)cc1S(=O)(=O)N1CCCCC1	-4	2	24*	22	0	-4
Cc1ccc(Oc2ncccc2/C=N/OCc2ccc(Cl)cc2Cl)cc1	-16	-1	14*	16	-2	5
Cc1[nH]c2ccccc2c1/C=C(\C#N)C(=O)NCc1ccccc1	4	-53	-9	0	0	-2
CN(CC(=O)N1CCc2ccccc21)S(=O)(=O)c1ccc(Br)s1	-6	-1	15*	21	0	6
Cc1ccc(OCC(=O)Nc2cc(NC(=O)COc3ccc(C)cc3)cc(C(=O)O)c2)cc1	-2	-1	1	-2	1	12
O=c1cc(-c2ccncc2)oc2ccccc12	53*	1	1	-10	-1	1
CC(/C=C/c1ccccc1)=N\NC(=O)c1ccc2c(c1)OCCO2	11	1	1	-4	0	-18
CCCCOP(=O)(c1ccc(N(C)C)cc1)C(Nc1ccccc1)c1ccccc1 (configuration not stated)	-8	0	13*	19	-2	0
CC(=O)Nc1ccc(-c2csc(Nc3cccc(C)n3)n2)cc1	2	1	26*	11	0	-11
Cc1ccc(NC(=O)c2ccc(CNS(=O)(=O)c3cccc(C(F)(F)F)c3)cc2)cc1	5	2	11*	-5	2	5
O=C(COc1ccc([N+](=O)[O-])cc1)Nc1ccc(S(=O)(=O)N2CCOCC2)cc1	-2	0	0	10	0	-11
SMILES	H9c2 protect	SENP1 inh	GRIN3A LBD mod	FAS-TE inh	iPSC survival up	Arr AP2 block
CCOC(=O)C1=C(Cc2ccc(OC)cc2)C(=O)c2ccccc2C1=O	-20	40*	-4	43	-3	55*
CCOC(=O)c1c(NC(=O)CSc2nnc(-c3ccco3)o2)sc(C(C)=O)c1C	-21	12	1	24	-2	-4
COc1ccc(-c2nnc3ccc(SCC(=O)Nc4nccs4)nn23)cc1OC	9	0	0	-8	1	-4
O=C(Nc1ccc(F)cc1)c1cnccn1	2	3	nt	-6	0	nt
Cc1cc(C)cc(C(=O)Nc2ccc(NC(=O)c3cccs3)cc2)c1	49*	1	27*	11	0	22
O=C(Nc1ccccc1)Nc1ccc2nnsc2c1	-14	-1	42*	14	0	10
CC(/C=C1\SC(=O)N(CC(=O)Nc2cccc(O)c2)C1=O)=C\c1ccccc1	-5	2	19*	20	-3	18
CCn1ccnc1CN(C)Cc1cn(-c2ccc(C)cc2)nc1-c1cccc(C)c1	-2	0	24*	19	1	-2
COc1ccc(C(=O)N/N=C/c2ccc(OC(=O)c3cccc4ccccc34)c([N+](=O)[O-])c2)cc1	-4	2	12*	10	-1	-18
O=[N+]([O-])c1ccc(/C=N/N/C(=N/c2ccccn2)c2ccccn2)cc1	-7	0	0	8	1	17
COc1ccc(-c2csc(NC(=S)NC(=O)c3cccs3)n2)cc1OC	15	-6	10*	12	0	26
Cc1ccc(NC(=O)c2cc3ccccc3cc2O)cc1	-18	-23	22*	0	0	13
CC(=O)Nc1cccc(-c2ccnc3c2CC(C)(C(=O)NCc2ccncc2)O3)c1 (configuration not stated)	2	0	nt	-9	9	nt
COc1cc(NC(=O)c2cccs2)cc(OC)c1	-7	1	6	-6	0	-30
CCC(=O)N1CCCC(C)(C(=O)Nc2ccc3oc(CC)nc3c2)C1 (configuration not stated)	-3	0	nt	-8	-1	nt
Cc1cc(N)n(-c2nc3ccccc3s2)n1	-21	-1	32*	3	-2	15
CCOC(=O)c1cnc(Nc2nc3ccccc3o2)nc1CN1CCN(C)CC1	60*	-23	-4	-6	-1	-5
COc1cc(NC(=O)CCCl)cc(-n2cnnn2)c1	1	0	-3	-1	2	1
CCOc1ccc(S(=O)(=O)Nc2cccc(C(=O)N3CC(C)OC(C)C3)c2)cc1 (configuration not stated)	-2	1	-1	-2	0	44
Cc1snc(SCc2cccc(Cl)c2)c1C#N	-8	1	20*	26	0	32

Screens as filed in PubChem.
